Assay results taken from ChEMBL document CHEMBL4732057, “Design, synthesis and biological evaluation of second-generation benzoylpiperidine derivatives as reversible monoacylglycerol lipase (MAGL) inhibitors” (Eur J Med Chem, 2021).
pIC50, pKi: −log10 of the molar value. Activity calls are given as the source filed them. The calls are words filed in the database; no cut-off is given here.

Assays:
Monoglyceride lipase [1] = biological target: T1, Monoglyceride lipase (Homo sapiens, UniProt Q99685); experiment: Inhibition of MAGL in human U937 cells assessed as reduction in [3H]glycerol formation using [1,2,3-3H]2-OG as substrate incubated for 15 mins by liquid scintillation spectroscopy; format: cell-based, U-937
T1 sequence (Q99685 whole entry): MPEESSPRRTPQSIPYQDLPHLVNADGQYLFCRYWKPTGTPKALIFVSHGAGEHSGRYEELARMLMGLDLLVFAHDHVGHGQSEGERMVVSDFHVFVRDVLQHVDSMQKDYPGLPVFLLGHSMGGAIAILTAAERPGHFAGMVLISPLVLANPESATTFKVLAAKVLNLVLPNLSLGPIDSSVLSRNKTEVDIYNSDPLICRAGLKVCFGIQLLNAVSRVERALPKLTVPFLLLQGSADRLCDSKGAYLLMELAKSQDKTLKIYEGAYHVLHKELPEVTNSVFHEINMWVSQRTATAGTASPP
Procedure, shortened: (§1)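 Intact U937 cells (1.0 × 10^6) in Tris-HCl 10 mM, EDTA 1 mM, 0.1% BSA, pH 8, given compound at 37 °C. Then 15 min at 37 °C with shaking. MAGL: 10 µM 2-OG plus 0.5 nM [3H]2-OG. FAAH: 1 µM AEA plus 2 nM [3H]AEA. Aqueous-phase tritium counted; three experiments in triplicate.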

[2] = biological target: T2, Lysophosphatidylserine lipase ABHD12 (Homo sapiens, UniProt Q8N2K0); experiment: Inhibition of human ABHD12 expressed in HEK293 cells using [3H]2-OG as substrate preincubated for 30 mins followed by substrate addition and measured after 5 mins by liquid scintillation spectroscopy; format: cell-based
T2 sequence (Q8N2K0 whole entry): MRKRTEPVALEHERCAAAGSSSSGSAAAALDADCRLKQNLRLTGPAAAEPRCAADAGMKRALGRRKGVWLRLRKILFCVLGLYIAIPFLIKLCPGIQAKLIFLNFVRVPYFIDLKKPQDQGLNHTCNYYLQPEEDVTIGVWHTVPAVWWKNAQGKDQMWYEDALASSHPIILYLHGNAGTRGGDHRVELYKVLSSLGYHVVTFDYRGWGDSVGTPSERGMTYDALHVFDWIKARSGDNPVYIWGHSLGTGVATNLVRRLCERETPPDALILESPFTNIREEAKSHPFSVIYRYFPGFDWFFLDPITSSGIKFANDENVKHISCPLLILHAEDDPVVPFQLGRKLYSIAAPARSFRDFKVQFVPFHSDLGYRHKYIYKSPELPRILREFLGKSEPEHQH
Procedure, shortened: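 Homogenate (40 µg) of HEK293 cells stably transfected with human ABHD6 or ABHD12, preincubated with compound 30 min at 37 °C in […], 0.1% BSA, pH 7.6. 2-OG 10 µM added for 5 min at 37 °C. Stopped with CHCl3:MeOH; aqueous tritium counted; blanks and nontransfected HEK293 hydrolysis subtracted. Screening at 10 µM.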

Caov-3 cell line = experiment: Antiproliferative activity against human CAOV3 cells as reduction in cell growth measured after 96 hrs by Celltiter-glo luminescent assay; format: functional, cell-based; details: Caov-3, 96 h
Procedure, shortened: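 Cell lines kept at 37 °C, 5% CO2; 5 × 10^2 cells per well, compound added the day after seeding at 200 to 0.02 µM. Viability read after 96 h by CellTiter-Glo luminescence. IC50 from logistic dose-response curves, in triplicate; error bars are SD.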

[3] = Cytotoxicity against cancer-derived human organoids in HGSOC patient assessed as reduction in cell viability up to 100 uM measured after 96 hrs by Celltiter-glo luminescent assay; format: functional, Neoplasm; details: dose microM <=100
Procedure, shortened: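 Organoids from three HGSOC patients. Tissue digested with 2 mg/mL collagenase for 30 min, embedded in BME matrix and cultured. Treated at 100 µM, with carboplatin as positive control. Viability read by CellTiter-Glo luminescence.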

[4] = biological target: T3, Monoglyceride lipase (Homo sapiens) (UniProt Q99685); experiment: Reversible inhibition of human recombinant MAGL using 4-nitrophenylacetate as substrate preincubated with enzyme for 0 to 60 mins followed by substrate addition by microplate reader assay; details: time 0-60 min
T3 sequence (whole entry): T1 sequence (Q99685 whole entry)
Procedure, shortened: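 MAGL (11 ng/well) preincubated with compound in DMSO for 0, 30 or 60 min. Reaction then started with 4-NPA 500 µM stock, same buffer and read-out as the main assay. IC50 at each time; triplicates of two independent experiments.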

Monoglyceride lipase [5] = biological target: T1, Monoglyceride lipase; experiment: Competitive inhibition of human recombinant MAGL using varying concentration of 4-nitrophenylacetate as substrate incubated for 30 mins by microplate reader assay
Procedure, shortened: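 MAGL 11 ng/well; 4-nitrophenol absorbance recorded. Data fitted by the mixed-model inhibition fit to give Ki.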

Cannabinoid receptor 1 = Cannabinoid receptor 1 (Homo sapiens, UniProt P21554); experiment: Displacement of [3H]CP55940 from human CB1 receptor incubated for 90 mins by radioligand binding assay
Chain of Cannabinoid receptor 1 (P21554 whole entry): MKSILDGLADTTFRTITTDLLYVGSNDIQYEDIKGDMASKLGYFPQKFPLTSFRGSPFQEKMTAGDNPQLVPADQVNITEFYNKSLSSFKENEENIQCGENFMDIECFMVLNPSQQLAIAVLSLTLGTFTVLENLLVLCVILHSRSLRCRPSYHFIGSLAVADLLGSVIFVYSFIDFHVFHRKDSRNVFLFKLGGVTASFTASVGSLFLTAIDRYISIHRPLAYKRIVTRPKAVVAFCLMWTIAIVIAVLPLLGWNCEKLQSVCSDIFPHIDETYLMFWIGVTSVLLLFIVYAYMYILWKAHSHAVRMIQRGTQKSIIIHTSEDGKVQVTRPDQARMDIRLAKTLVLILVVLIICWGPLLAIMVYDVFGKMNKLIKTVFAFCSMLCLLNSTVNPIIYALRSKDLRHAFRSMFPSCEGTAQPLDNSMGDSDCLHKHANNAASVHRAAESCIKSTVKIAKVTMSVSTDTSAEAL
Procedure, shortened: (§2)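 Membranes expressing hCB1 or hCB2 in 50 mM Tris-HCl, 2.5 mM EDTA, 5 mM MgCl2, 0.5% BSA, pH 7.4, incubated with compound and 0.5 nM [3H]CP55,940 for 90 min at 30 °C. Nonspecific binding with 10 µM […]; filtered and counted. Screening at 10 µM; two experiments in triplicate.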

Cannabinoid receptor 2 = Cannabinoid receptor 2 (Homo sapiens, UniProt P34972); experiment: Displacement of [3H]CP55940 from human CB2 receptor incubated for 90 mins by radioligand binding assay; procedure, shortened: as §2
Chain of Cannabinoid receptor 2 (P34972 whole entry): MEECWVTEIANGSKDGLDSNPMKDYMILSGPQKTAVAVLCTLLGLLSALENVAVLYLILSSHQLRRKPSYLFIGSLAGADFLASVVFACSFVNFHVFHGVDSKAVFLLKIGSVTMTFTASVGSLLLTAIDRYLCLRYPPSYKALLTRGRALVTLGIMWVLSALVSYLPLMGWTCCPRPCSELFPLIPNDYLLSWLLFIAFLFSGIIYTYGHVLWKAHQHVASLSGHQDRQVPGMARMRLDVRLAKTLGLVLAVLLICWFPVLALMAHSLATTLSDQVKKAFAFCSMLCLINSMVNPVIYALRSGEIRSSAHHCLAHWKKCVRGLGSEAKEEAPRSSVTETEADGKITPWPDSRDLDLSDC

[6] = biological target: T4, Fatty-acid amide hydrolase 1 (Homo sapiens) (UniProt O00519); experiment: Inhibition of FAAH in human U937 cells assessed as reduction in [3H]ethanolamine formation using [ethanolamine-1-3H]AEA as substrate at 10 uM incubated for 15 mins by liquid scintillation spectroscopy; format: cell-based; details: U-937; procedure, shortened: as §1
T4 sequence (whole entry): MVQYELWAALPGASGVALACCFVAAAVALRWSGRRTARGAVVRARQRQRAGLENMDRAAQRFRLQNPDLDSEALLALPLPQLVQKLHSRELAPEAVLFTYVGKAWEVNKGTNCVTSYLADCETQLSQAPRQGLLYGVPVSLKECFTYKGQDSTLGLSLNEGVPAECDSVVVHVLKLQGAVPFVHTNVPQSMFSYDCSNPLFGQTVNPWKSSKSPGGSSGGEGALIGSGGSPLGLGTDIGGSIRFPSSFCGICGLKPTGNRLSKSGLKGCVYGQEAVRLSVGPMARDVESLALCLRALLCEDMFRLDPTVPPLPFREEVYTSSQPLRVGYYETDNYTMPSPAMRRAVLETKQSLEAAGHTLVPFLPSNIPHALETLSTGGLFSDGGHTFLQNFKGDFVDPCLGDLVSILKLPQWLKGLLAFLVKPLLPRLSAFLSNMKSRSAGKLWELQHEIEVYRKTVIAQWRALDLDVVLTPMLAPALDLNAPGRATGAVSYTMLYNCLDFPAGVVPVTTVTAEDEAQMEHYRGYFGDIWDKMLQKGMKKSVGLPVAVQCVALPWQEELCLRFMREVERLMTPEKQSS

pIC50 (Monoglyceride lipase [1]) | pIC50 [2] | inhibition [4] | pKi (Monoglyceride lipase [5]) | pIC50 (Cannabinoid receptor 1) | pIC50 (Cannabinoid receptor 2) | inhibition [6] [%] | Compound | pIC50 (Caov-3 cell line) | inhibition (INH) [3] [%]
5.91 | < 5.00 | Active | 7.52 | < 5.00 | < 5.00 | 21 | O=C(c1ccc(Cc2ccccc2)cc1)C1CCN(C(=O)c2cc(O)c(F)cc2F)CC1 | 4.36 | 18
6.25 | < 5.00 | Active | 7.96 | < 5.00 | < 5.00 | 22 | O=C(c1ccc(Sc2ccccc2)cc1)C1CCN(C(=O)c2cc(O)c(F)cc2F)CC1 | 4.38 | 42
6.06 | < 5.00 | Active | 7.57 | < 5.00 | < 5.00 | < 10 | O=C(c1ccc(Sc2ccccc2)cc1)C1CCN(C(=O)c2cc(O)ccc2F)CC1 | 4.47 | 42
6.07 | < 5.00 | Active | 7.43 | < 5.00 | < 5.00 | < 10 | O=C(c1ccc(Cc2ccccc2)cc1)C1CCN(C(=O)c2cc(O)ccc2F)CC1 | 4.15 | 42
